According to ChEMBL document CHEMBL2021791, “Synthesis, structure-activity relationships and biological evaluation of caudatin derivatives as novel anti-hepatitis B virus agents” (Bioorg Med Chem, 2012):

Columns and labels:
Hepatitis B virus [1] = test: Antiviral activity against Hepatitis B virus infected in human HepG2(2.2.15) cells assessed as suppression of HBsAg secretion by ELISA; type: functional, organism-based
Hepatitis B virus [2] = test: Antiviral activity against Hepatitis B virus infected in human HepG2(2.2.15) cells assessed as suppression of HbeAg secretion by ELISA; type: functional, organism-based
Hepatitis B virus [3] = test: Antiviral activity against Hepatitis B virus infected in human HepG2(2.2.15) cells assessed as inhibition of viral DNA replication by RT-PCR analysis; type: functional, organism-based
[4] = Cytotoxicity against human HepG2(2.2.15) cells by MTT assay; type: cell-based
Summary of the method: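 HepG2 2.2.15 cells were exposed to compounds and viability was read by a modified MTT method. CC50 is the concentration giving 50% cytotoxicity. Values are means of at least two experiments.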

Hepatitis B virus [5] = test: Selectivity ratio of CC50 for human HepG2(2.2.15) cells to IC50 for Hepatitis B virus infected in human HepG2.2.15 cells assessed as suppression of HBsAg secretion; type: cell-based; details: read-out: Ratio CC50/IC50
Summary of the method: (§1)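 The selectivity index was calculated as CC50/IC50. CC50 is MTT cytotoxicity in HepG2 2.2.15 cells. No index was given where a value could not be obtained.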

Hepatitis B virus [6] = test: Selectivity ratio of CC50 for human HepG2(2.2.15) cells to IC50 for Hepatitis B virus infected in human HepG2(2.2.15) cells assessed as suppression of HBeAg secretion; type: cell-based; details: read-out: Ratio CC50/IC50; summary of the method: as §1
Hepatitis B virus [7] = test: Selectivity ratio of CC50 for human HepG2(2.2.15) cells to IC50 for Hepatitis B virus infected in human HepG2(2.2.15) cells assessed as inhibition of viral replication; type: cell-based; details: read-out: Ratio CC50/IC50; summary of the method: as §1

CC(=O)[C@]1(O)CC[C@@]2(O)[C@]1(C)[C@H](OC(=O)/C=C(\C)C(C)C)C[C@@H]1[C@@]3(C)CC[C@H](OC(=O)c4cccnc4)CC3=CC[C@]12OC(=O)c1cccnc1
IC50 (Hepatitis B virus [1]): 199 µM | IC50 (Hepatitis B virus [2]): 204 µM | IC50 (Hepatitis B virus [3]): 97 µM | CC50 ([4]; HepG2(2.2.15) cells): 350 µM | selectivity ratio (Hepatitis B virus [5]): 1.8 | selectivity ratio (Hepatitis B virus [6]): 1.7 | selectivity ratio (Hepatitis B virus [7]): 3.6

C[C@H](Cn1cnc2c(N)ncnc21)OCP(=O)(O)O [TENOFOVIR ANHYDROUS]
IC50 (Hepatitis B virus [1]): 1450 µM | IC50 (Hepatitis B virus [2]): 1240 µM | IC50 (Hepatitis B virus [3]): 0.77 µM | CC50 ([4]; HepG2(2.2.15) cells): > 1820 µM | selectivity ratio (Hepatitis B virus [5]): > 1.3 | selectivity ratio (Hepatitis B virus [6]): > 1.5 | selectivity ratio (Hepatitis B virus [7]): > 2360

CC(=O)[C@]1(O)CC[C@@]2(O)[C@]1(C)[C@H](OC(=O)/C=C(\C)C(C)C)C[C@@H]1[C@@]3(C)CC[C@H](OC(=O)C(C#N)=C(C)C)CC3=CC[C@]12O
IC50 (Hepatitis B virus [1]): 136 µM | IC50 (Hepatitis B virus [2]): 221 µM | IC50 (Hepatitis B virus [3]): 30.6 µM | CC50 ([4]; HepG2(2.2.15) cells): 452 µM | selectivity ratio (Hepatitis B virus [5]): 3.3 | selectivity ratio (Hepatitis B virus [6]): 2 | selectivity ratio (Hepatitis B virus [7]): 14.8

CC(=O)[C@]1(O)CC[C@@]2(O)[C@]1(C)[C@H](OC(=O)/C=C(\C)C(C)C)C[C@@H]1[C@@]3(C)CC[C@H](OC(=O)/C=C/n4ccnc4)CC3=CC[C@]12O
IC50 (Hepatitis B virus [1]): 18.7 µM | IC50 (Hepatitis B virus [2]): 13.2 µM | IC50 (Hepatitis B virus [3]): 7.48 µM | CC50 ([4]; HepG2(2.2.15) cells): > 1460 µM | selectivity ratio (Hepatitis B virus [5]): > 78 | selectivity ratio (Hepatitis B virus [6]): > 111 | selectivity ratio (Hepatitis B virus [7]): > 195

CC(=O)[C@]1(OC(=O)c2cccnc2)CC[C@@]2(O)[C@]1(C)[C@H](OC(=O)/C=C(\C)C(C)C)C[C@@H]1[C@@]3(C)CC[C@H](OC(=O)c4cccnc4)CC3=CC[C@]12O
IC50 (Hepatitis B virus [1]): 90 µM | IC50 (Hepatitis B virus [2]): 135 µM | IC50 (Hepatitis B virus [3]): 24.7 µM | CC50 ([4]; HepG2(2.2.15) cells): 602 µM | selectivity ratio (Hepatitis B virus [5]): > 6.7 | selectivity ratio (Hepatitis B virus [6]): > 2.4 | selectivity ratio (Hepatitis B virus [7]): > 24.4

CC(=O)[C@]1(O)CC[C@@]2(O)[C@]1(C)[C@H](OC(=O)/C=C(\C)C(C)C)C[C@@H]1[C@@]3(C)CC[C@H](OC(=O)c4cc5ccccc5[nH]4)CC3=CC[C@]12O
IC50 (Hepatitis B virus [1]): 21.7 µM | IC50 (Hepatitis B virus [2]): 33.7 µM | IC50 (Hepatitis B virus [3]): 3.63 µM | CC50 ([4]; HepG2(2.2.15) cells): 36.7 µM | selectivity ratio (Hepatitis B virus [5]): 1.7 | selectivity ratio (Hepatitis B virus [6]): 1.1 | selectivity ratio (Hepatitis B virus [7]): 10.1

CC(=O)[C@]1(O)CC[C@@]2(O)[C@]1(C)[C@H](OC(=O)/C=C(\C)C(C)C)C[C@@H]1[C@@]3(C)CC[C@H](O)CC3=CC[C@]12O [CAUDATIN]
IC50 (Hepatitis B virus [1]): 143 µM | IC50 (Hepatitis B virus [2]): > 183 µM | IC50 (Hepatitis B virus [3]): 40.6 µM | CC50 ([4]; hepg2 2.2.15): 245 µM | selectivity ratio (Hepatitis B virus [5]): 1.7 | selectivity ratio (Hepatitis B virus [6]): < 1.3 | selectivity ratio (Hepatitis B virus [7]): 6

CC(=O)[C@]1(O)CC[C@@]2(O)[C@]1(C)[C@H](OC(=O)/C=C(\C)C(C)C)C[C@@H]1[C@@]3(C)CC[C@H](OC(=O)COc4ccccc4)CC3=CC[C@]12O
IC50 (Hepatitis B virus [1]): 76.7 µM | IC50 (Hepatitis B virus [2]): 96.1 µM | IC50 (Hepatitis B virus [3]): 41 µM | CC50 ([4]; HepG2(2.2.15) cells): 319 µM | selectivity ratio (Hepatitis B virus [5]): 4.2 | selectivity ratio (Hepatitis B virus [6]): 3.3 | selectivity ratio (Hepatitis B virus [7]): 7.8

CC(=O)[C@]1(OC(=O)/C=C/c2ccc3c(c2)OCO3)CC[C@@]2(O)[C@]1(C)[C@H](OC(=O)/C=C(\C)C(C)C)C[C@@H]1[C@@]3(C)CC[C@H](OC(=O)/C=C/c4ccc5c(c4)OCO5)CC3=CC[C@]12O
IC50 (Hepatitis B virus [1]): 575 µM | IC50 (Hepatitis B virus [2]): 407 µM | IC50 (Hepatitis B virus [3]): > 201 µM | CC50 ([4]; HepG2(2.2.15) cells): > 1020 µM | selectivity ratio (Hepatitis B virus [5]): > 1.8 | selectivity ratio (Hepatitis B virus [6]): > 2.5
